NALP1 yeast inh – NALP1 inhibition. S. cerevisiae NALP1/ASC/caspase-1 growth, X-gal OD620, 72 h. inhibition, % at 10 µM. 280,000 compounds, 0.61% hits. AID 2071; in the data active = inhibition mostly above about 24%, no sharp cut-off; inactive = mostly below about 32%
PolyA inh – inhibitors of polyadenylation in S. cerevisiae; S. cerevisiae SKY197-pL101 polyadenylation reporter, beta-gal luminescence; efflux-impaired pdr1/pdr3 knockout yeast; score 100 = 6 SD above DMSO; activity score, % at 12 µM; 300,000 compounds, 0.02% hits;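 active = lowest replicate activity score at least 50, where 100 means six control SD above control mean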;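 also: yeast exposed to compound for 9 h at 30 °C; higher score means more reporter readthrough which indicates perturbed polyadenylation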
NLRP3 yeast inh – NALP3 inhibition in yeast; 330,000 compounds, 0.39% hits; AID 2825; Yeast reconstituted NLRP3/ASC/caspase-1, beta-gal luminescence, 24 h; inhibition, % at 10 µM;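 active = inhibition of 50% or more; inactive = inhibition below 50%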
DSG3 Ab inh – inhibitors of pemphigus antibody binding to human desmoglein-3; P32926; 310,000 compounds, 0.48% hits; DSG3-coupled beads, scFv-anti-DSG3-GFP binding, flow cytometry; stronger effect = lower value; binding (percent of control), % at 10 µM;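 active = binding more than 3 SD below its plate's average and above zero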
ALR inh – human ALR oxidase inhibition via reduced H2O2; inhibition, % (no concentration beside the values); 290,000 compounds, 3.8% hits; purified ALR, DTT oxidation, H2O2 HRP-luminol luminescence; P55789;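 active = mean replicate inhibition above about 79%, with every replicate also reaching it, limit read from the data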
Target sequence (P55789 whole entry, looked up): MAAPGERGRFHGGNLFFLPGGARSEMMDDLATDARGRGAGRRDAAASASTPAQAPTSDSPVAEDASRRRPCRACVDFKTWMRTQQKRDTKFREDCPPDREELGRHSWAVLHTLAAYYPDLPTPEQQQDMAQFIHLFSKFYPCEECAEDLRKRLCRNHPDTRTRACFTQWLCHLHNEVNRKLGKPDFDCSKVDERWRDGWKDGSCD
Arr AP2 block – blocks beta-arrestin peptide binding to AP2 adaptin; inhibition, % at 10 µM; FITC-arrestin peptide / GST-AP2 beads, flow cytometry; AP2 beta2 appendage carries R879A mutation; AID 504490; 340,000 compounds, 0.31% hits;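 active = inhibition above a set limit, near 3 SD of compounds lacking own fluorescence, cut at about 54% in these data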
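System: GST-AP2 R879A glutathione beads. Medium: PBS with 0.05% Tween 20 and 0.1% BSA. Also added: FITC-arrestin peptide, 50 nM. Incubation: 12 min plus 1 h, RT. Measured by: high-throughput flow cytometry of beads, ex 488, em 535 nm. Evaluation: percent drop in bead-associated FITC signal.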
Large screens that a line does not name were inactive. Rows were chosen to be rich in hits. Some 4.6% of all compounds tested hit in one or more screens of this group.

Cc1ccc(NC(=O)CN(c2ccc3c(c2)OCO3)S(=O)(=O)c2c(C)n[nH]c2C)cc1	ALR inh 90
CCN1C(=O)c2ccccc2Sc2ccc(C(=O)NCCCN3CCCCC3)cc21	none
COc1ccc(C(C)=O)cc1CSc1ncccn1	none
O=C(O)c1ccccc1NC(=S)NC(=O)c1cccc2ccccc12	ALR inh 98
C=CCn1c(SCC(=O)c2ccc(O)c(O)c2)nnc1-c1ccc(C)cc1	none (no result: NALP1 yeast inh, PolyA inh)
Nc1ncc(Br)cc1S(=O)(=O)Nc1cc(C(F)(F)F)cc(C(F)(F)F)c1	none
O=C(NCCc1ccccc1)c1cccs1	DSG3 Ab inh inconclusive
O=C(CN1CCN(c2ccc(F)cc2)CC1)N1CCOCC1	ALR inh 88
CNc1nc2c(C)cccn2c(=O)c1C=NCc1ccccc1	none
CC(=O)NCCc1nc2cc(NC(=O)COc3ccc(C)cc3)ccc2n1C	none
O=C(O)c1cccc(NC(=S)NC(=O)c2ccc(-c3ccccc3)cc2)c1	none
O=C(C(=O)N1CCN(c2ccc(F)cc2)CC1)c1cn(CC(=O)N2CCOCC2)c2ccccc12	none
Cc1ccc2c(c1)c1c3n2CCCNC3CCC1 (stereo not given)	none
O=C(CN1CCN(c2ccc(F)cc2)CC1)N1CCC(Cc2ccccc2)CC1	NALP1 yeast inh 31
COc1ccc(/C=C(/C(=O)c2ccc(Cl)cc2Cl)n2cncn2)cc1	ALR inh 95
COc1ccc(CN2C(=O)c3ccc(C(=O)O)cc3C2=O)cc1	none
COc1ccc(C(C)=O)cc1COc1ccc(Cl)cc1Cl	DSG3 Ab inh 83
Cc1nn(-c2cccc(C(F)(F)F)c2)c(=O)c2ccccc12	DSG3 Ab inh 94
Cc1ccc(C)c(Nc2cc(C(=O)NCc3cccnc3)c3ccccc3n2)c1	none (no result: ALR inh)
O=C(CSc1ncc(-c2ccccc2)[nH]1)Nc1ccccc1	ALR inh 98.8
COc1ccccc1OCc1nnc(SCC(=O)N2CCCCC2)o1	none (no result: ALR inh)
COc1ccc(OC)c(NC(=O)c2c3c(nc4ccccc24)CCC3)c1	none
CC(=O)c1c(C)nc2ccc([N+](=O)[O-])cc2c1-c1ccccc1	none
Cc1ccc(-c2cc(N)n(-c3ccc(F)cc3)n2)cc1	NALP1 yeast inh 29 (no result: ALR inh)
CCc1nc(Nc2ccccc2)c2oc3ccccc3c2n1	none
O=C(Nc1ccc2c(c1)OCCO2)c1cccc(C(=O)Nc2ccc3c(c2)OCCO3)c1	none
CCCCNC(=O)CC1N=C2c3ccccc3N=C(SCC(=O)Nc3cccc(C)c3)N2C1=O (stereo not given)	ALR inh 98
O=C(CSc1oc(-c2cccs2)nc1S(=O)(=O)c1ccccc1)NC1CCCCC1	none (no result: DSG3 Ab inh)
Cc1nc2c(C(=O)NCCc3ccccc3)c[nH]n2c(=O)c1Cl	none (no result: PolyA inh)
O=C(COc1cc2oc(=O)c3c(c2cc1Cl)CCC3)Nc1cccnc1	DSG3 Ab inh 77
S=C1SC2(CCCCCC2)NC2=C1CCCCC2	none (no result: NALP1 yeast inh, PolyA inh, NLRP3 yeast inh, ALR inh, Arr AP2 block)
CCC(C)C(Nc1ncnc2scc(-c3ccccc3)c12)C(=O)O (stereo not given)	none
c1cc2cn[nH]c2cc1NC1CCCCCC1	ALR inh 99
Cc1ccc(SCC(=O)OCc2csc(CC(=O)Nc3ccccc3C)n2)cc1C	ALR inh 99 (no result: NALP1 yeast inh, PolyA inh, DSG3 Ab inh)
O=C(CC(C(=O)O)c1cccc(Br)c1)c1ccc(Cl)cc1 (stereo not given)	none
COc1ccc(N2CCN(C(=O)c3cc([N+](=O)[O-])ccc3N3CCN(CCO)CC3)CC2)cc1	none
Nc1c(C(=O)CSc2nc3ccccc3o2)c(=O)[nH]c(=O)n1C1CC1	none (no result: NALP1 yeast inh, PolyA inh)
CCn1c(SCC(=O)Nc2ccc(N3CCOCC3)cc2)nnc1-c1ccco1	ALR inh 98 (no result: NALP1 yeast inh)
O=C(CCNS(=O)(=O)c1ccccc1C(F)(F)F)N1CCN(S(=O)(=O)c2cccc(Cl)c2)CC1	none (no result: NALP1 yeast inh)
CC(C)CC(=O)/C(=C\c1ccc(Cl)cc1Cl)n1cncn1	NALP1 yeast inh 112 (no result: NLRP3 yeast inh, ALR inh)
Cn1nc(C(=O)Nc2ccc(S(=O)(=O)N3CCOCC3)cc2)c2ccccc2c1=O	DSG3 Ab inh 84 (no result: ALR inh)
Cc1ccc(S(=O)(=O)NCCc2nnc(SCc3cccnc3)n2C)cc1	none (no result: DSG3 Ab inh)
Cc1nn(C)c(C)c1S(=O)(=O)N(CC(=O)NC1CCCCCC1)c1ccc(C(C)C)cc1	none
Cc1ccc(NC(=O)CSc2nc(N)c(-c3ccccc3)c(=O)[nH]2)cc1Cl	ALR inh 98
COc1cc(NC(=O)CSc2c3c(nc4ccccc24)CCC3)cc(OC)c1OC	ALR inh 98
Cc1nc2c(C(=O)NCCC(C)C)c[nH]n2c(=O)c1Cl	ALR inh 95
CN1CCN(CCCN2c3ccccc3Sc3ccc(S(=O)(=O)N(C)C)cc32)CC1	ALR inh 96.4 (no result: NALP1 yeast inh, PolyA inh)
CCOc1ccc(N2C(=O)CC(Sc3n[nH]c(-c4ccccc4)n3)C2=O)cc1 (stereo not given)	NALP1 yeast inh 36.9, ALR inh 98.7
O=C(NC1CCCCCC1)C1CCCN1S(=O)(=O)c1cccc2cccnc12 (stereo not given)	ALR inh 97
Cn1nc(C(=O)Nc2cccc(S(=O)(=O)N3CCOCC3)c2)c2ccccc2c1=O	none (no result: NALP1 yeast inh, PolyA inh, DSG3 Ab inh)
Cc1ccc(O)c(NC(=S)NC(=O)c2ccccc2Cl)c1	ALR inh 97
COc1ccc(-c2nc(CS(=O)CC(=O)NCC3CCCO3)c(C)o2)cc1 (stereo not given)	ALR inh 98
CCOc1cc(/C=N/NC(=O)CCc2n[nH]c(=O)[nH]c2=O)ccc1O	ALR inh 99
Cc1c(C(=O)Nc2ccccc2)cnn1-c1ccccc1	none (no result: NALP1 yeast inh)
Cc1cccc(CSC(=N)N)c1	none
O=C(c1ccc(NS(=O)(=O)c2ccc3[nH]c(=O)[nH]c3c2)cc1)N1CCN(c2ccccc2O)CC1	ALR inh 98 (no result: NALP1 yeast inh)
COc1ccc(NC(=O)CN(C)C(=O)c2ccc(NS(=O)(=O)c3ccc4[nH]c(=O)[nH]c4c3)cc2)cc1	none (no result: NALP1 yeast inh)
Cc1c(CCC(=O)NCC(=O)NCC(=O)O)c(=O)oc2cc3oc4c(c3cc12)CCCC4	none (no result: ALR inh)
COc1ccc(N2CCN(C(CNC(=O)c3ccco3)c3cccnc3)CC2)cc1 (stereo not given)	ALR inh 89
CCOC(=O)c1ccc(S(=O)(=O)NCC(C)(C)N2CCOCC2)cc1	DSG3 Ab inh 77.0 (no result: ALR inh)
CCCCCC(=O)N1C[C@@H](O)[C@H](n2cc(-c3ccc(F)cc3)nn2)C[C@@H]1c1ccccc1	none (no result: NALP1 yeast inh, PolyA inh, NLRP3 yeast inh, ALR inh, Arr AP2 block)
C[C@H](NC(=O)C1CC(=O)N(c2ccc3c(c2)OCCO3)C1)C(=O)N1CCCCC1 (stereo not given in full)	none
COc1cc(/C=N/N=C/c2cc(OC)c(O)c(OC)c2)cc(OC)c1O	ALR inh 98 (no result: DSG3 Ab inh)

Screening results from PubChem.
